Data published in ChEMBL document CHEMBL4477155, “Simplified Bryostatin Analogues Protect Cells from Chikungunya Virus-Induced Cell Death” (J Nat Prod, 2016).

Legend:
Chikungunya virus = test: Antiviral activity against Chikungunya virus Indian Ocean 899 infected in African green monkey BGM cells assessed as inhibition of virus-induced cytopathic effect after 5 days by MTS/PMS based […] analysis; assay type: functional, organism-based; details: Indian Ocean 899, BGM, 120 h
[1] = Cytotoxicity against African green monkey BGM cells assessed as reduction in cell viability after 5 days by MTS/PMS based microscopic analysis; details: chlorocebus aethiops
In short: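 Uninfected BGM cells (2.5 × 10^4 cells/well, adhered overnight) exposed to compound dilution series in MEM with 2% FBS at 37 °C, 5% CO2; metabolic activity read by MTS/PMS, with microscopic check of monolayer morphology. CC50 = concentration reducing overall metabolic activity by 50%, by logarithmic interpolation.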

| SMILES | EC50 (Chikungunya virus) | CC50 at 120 h [1] |
| --- | --- | --- |
| CCC/C=C/C=C/C(=O)O[C@H]1/C(=C/C(=O)OC)C[C@H]2C[C@H]([C@@H](C)O)OC(=O)C[C@H](O)C[C@@H]3C[C@H](O)C(C)(C)[C@](O)(C[C@@H]4C/C(=C/C(=O)OC)C[C@H](/C=C/C(C)(C)[C@]1(O)O2)O4)O3 | > 96 µM | > 96 µM |
| C=C1C[C@H]2C[C@@H]3O[C@@H](CCC3(C)C)C[C@@H](O)CC(=O)O[C@@H](CO)C[C@@H]3C/C(=C\C(=O)OC)[C@H](OC(=O)CCCCCCC)[C@@](O)(O3)C(C)(C)/C=C/[C@@H](C1)O2 | 0.35 µM | – |
| CCC/C=C/C=C/C(=O)O[C@H]1/C(=C/C(=O)OC)C[C@H]2C[C@H]([C@@H](C)O)OC(=O)C[C@H](O)C[C@@H]3C[C@H](OC(C)=O)C(C)(C)[C@](O)(C[C@@H]4C/C(=C/C(=O)OC)C[C@H](/C=C/C(C)(C)[C@]1(O)O2)O4)O3 [BRYOSTATIN 1] | > 96 µM | – |
